Assays:
Cavia porcellus [1] = assay: Antihistaminic activity against Dunkin-Hartley guinea pig assessed as protection against histamine-induced bronchospasm at 10 mg/kg, po; assay type: functional
How it was run: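 Male Dunkin Hartley guinea pigs (250–300 g), fasted 12 h, six per group. Dosed orally in 1% CMC, then challenged with histamine aerosol (0.2% aqueous histamine acid chloride) sprayed from a pocket nebulizer into a closed cage. Preconvulsion onset time was recorded, and animals stable beyond 6 min counted as protected. Mean preconvulsion time vs control expressed as % protection.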

Mus musculus [2] = assay: Sedative-hypnotic activity in Swiss Albino mouse assessed as CNS depression at 5 mg/kg, po after 2 hrs; assay type: functional
How it was run: (§1)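 The basal motor activity score was recorded first. Compound was then given orally in 1% CMC, and scores were taken at 1, 2 and 3 h post-dose. % reduction in motor activity = [(A−B)/A]×100, with A the basal score and B the post-treatment score. Significance was tested by Student's t-test.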

Mus musculus [3] = assay: Sedative-hypnotic activity in Swiss Albino mouse assessed as CNS depression at 5 mg/kg, po after 3 hrs; assay type: functional; how it was run: as §1
Mus musculus [4] = assay: Sedative-hypnotic activity in Swiss Albino mouse assessed as CNS depression at 5 mg/kg, po after 1 hr; assay type: functional; how it was run: as §1
Cavia porcellus [5] = assay: Antihistaminic activity against Dunkin-Hartley guinea pig assessed as protection against histamine-induced bronchospasm at 10 mg/kg, po

Compound | Activity (Cavia porcellus [1]) [%] | Activity (Mus musculus [2]) [%] | Activity (Mus musculus [3]) [%] | Activity (Mus musculus [4]) [%] | Activity (Cavia porcellus [5]) [%]
Cc1ccccc1-n1c(=O)c2ccccc2n2c(N3CCCC3)nnc12 | 68.81 | 14 | 7 | 10 | 
Cc1ccccc1-n1c(=O)c2ccccc2n2c(CCl)nnc12 | 68.56 | 13 | 4 | 8 | 
Cc1ccccc1-n1c(=O)c2ccccc2n2c(C)nnc12 | 72.45 | 14 | 8 | 11 | 
CCc1nnc2n(-c3ccccc3C)c(=O)c3ccccc3n12 | 70.78 | 14 | 9 | 13 | 
CCCc1nnc2n(-c3ccccc3C)c(=O)c3ccccc3n12 | 69.47 | 17 | 8 | 13 | 
Cc1ccccc1-n1c(=O)c2ccccc2n2c(N3CCOCC3)nnc12 | 70.33 | 15 | 10 | 10 | 
Cc1ccccc1-n1c(=O)c2ccccc2n2c(CN3CCNCC3)nnc12 | 70.7 | 13 | 9 | 12 | 
Cc1ccccc1-n1c(=O)c2ccccc2n2c(CN3CCN(C)CC3)nnc12 | 72.05 | 18 | 10 | 12 | 
Cc1ccccc1-n1c(=O)c2ccccc2n2c(CN3CCCCC3)nnc12 | 69.47 | 16 | 9 | 13 | 
Cc1ccccc1-n1c(=O)c2ccccc2n2cnnc12 | 69.87 | 11 | 5 | 9 | 
CN(C)CCC(c1ccc(Cl)cc1)c1ccccn1.O=C(O)/C=C\C(=O)O (centres undefined) [CHLORPHENIRAMINE MALEATE] |  | 32 | 22 | 37 | 71

— ChEMBL document CHEMBL1154432, “Synthesis and pharmacological investigation of novel 4-(2-methylphenyl)-1-substituted-4H-[1,2,4]triazolo[4,3-a]quinazolin-5-ones as new class of H(1)-antihistaminic agents” (2008)
